Results taken from ChEMBL document CHEMBL3525963, “Tissue distribution and elimination of [14C]apixaban in rats” (Drug Metab Dispos, 2011).

Experiments:
Design in all cases: dose 5 mg/kg, dosed compound name [14C]-apixaban, route oral
Details in all cases: in vivo
Spleen [1] = assay: Biodistribution in male Sprague-Dawley rat spleen at 5 mg/kg, po administered as single dose measured after 72 hrs; type: ADME, organism-based
How it was run: (§1)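 Fasted male SD rats (225-252 g) each received one oral gavage dose of [14C]apixaban, 5 mg/kg (100 μCi/kg), in 0.5% Tween 80/Labrafil vehicle. One rat was killed per time point, from 0.5 to 168 h. Frozen carcasses were cut into 40 µm sagittal whole-body sections and read by QWBA phosphor imaging against [14C]glucose calibrants. Results are in µg apixaban eq/g; BLQ <0.037 µg eq/g.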

Brain = assay: Biodistribution in pregnant Sprague-Dawley rat brain at 5 mg/kg, po administered as single dose measured after 1 hr; type: ADME, organism-based
Rattus norvegicus [2] = assay: Biodistribution in fetal kidney of pregnant Sprague-Dawley rat at 5 mg/kg, po administered as single dose measured after 48 hrs; type: ADME, organism-based
How it was run: (§2)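 Quantitative whole-body autoradiography was run after a single 5 mg/kg (100 μCi/kg) oral gavage to fasted female or pregnant SD rats, one rat per time point. Carcasses were frozen in hexane/dry ice, and 40 µm sagittal sections were dried at −20°C for at least 48 h. Sections were exposed to a phosphor plate alongside [14C]glucose standards (0.001–6.5 µCi/g). Results are µg eq/g, with LLOQ 0.037 µg eq/g.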

Spleen [3] = assay: Biodistribution in female Sprague-Dawley rat spleen at 5 mg/kg, po administered as single dose measured after 72 hrs; type: ADME, organism-based; how it was run: as §2
Rattus norvegicus [4] = assay: Biodistribution in female Sprague-Dawley rat brown fat at 5 mg/kg, po administered as single dose measured after 0.5 hrs; type: ADME, organism-based, Brown adipose tissue
How it was run: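 [14C]apixaban (20 μCi/mL in dosing solution) in 0.5% Tween 80 in Labrafil given by oral gavage to fasted female rats, 206-213 g, at 100 μCi/kg. One rat per time point was euthanized and snap-frozen. Sagittal 40 µm whole-body sections were read by QWBA phosphor imaging against [14C]glucose standards. Results are in µg eq apixaban/g, with LLOQ 0.037 μg eq/g.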

Rattus norvegicus [5] = assay: Biodistribution in pregnant Sprague-Dawley rat brown fat at 5 mg/kg, po administered as single dose measured after 4 hrs; type: ADME, organism-based, Brown adipose tissue
Rattus norvegicus [6] = assay: Biodistribution in pregnant Sprague-Dawley rat salivary gland at 5 mg/kg, po administered as single dose measured after 48 hrs; type: ADME, organism-based
How it was run: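 Pregnant SD rats (270-319 g) were fasted overnight and given one oral gavage of 5 mg/kg (100 μCi/kg) in 0.5% Tween 80 in Labrafil. One rat was euthanized per time point (0.5, 1, 4, 8, 24, 48 h) and the carcass frozen. 40 µm sagittal sections were phosphor-imaged against [14C]glucose standards and results reported as µg eq/g; LLOQ 0.037 µg eq/g.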

Lung [7] = assay: Biodistribution in female Sprague-Dawley rat lung at 5 mg/kg, po administered as single dose measured after 0.5 hrs; type: ADME, organism-based
How it was run: (§3)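 [¹⁴C]Apixaban given by oral gavage at 5 mg/kg (100 μCi/kg) in 0.5% Tween 80 in Labrafil (1.0 mg/mL dosing solution) to rats fasted overnight through 4 h post-dose. One rat per time point; carcass frozen in hexane/dry ice. Quantitative whole-body autoradiography used 40 µm sagittal sections and a phosphor imaging plate calibrated with [¹⁴C]glucose standards (0.001–6.5 μCi/g). Read-out in µg eq apixaban/g; LLOQ 0.037 μg eq/g.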

Heart = assay: Biodistribution in pregnant Sprague-Dawley rat heart at 5 mg/kg, po administered as single dose measured after 0.5 hrs; type: ADME, organism-based
Blood [8] = assay: Biodistribution in male Sprague-Dawley rat blood at 5 mg/kg, po administered as single dose measured after 1 hr; type: ADME, organism-based; how it was run: as §3
Rattus norvegicus [9] = assay: Biodistribution in pregnant Sprague-Dawley rat bone marrow at 5 mg/kg, po administered as single dose measured after 8 hrs; type: ADME, organism-based
Muscle tissue [10] = assay: Biodistribution in male Sprague-Dawley rat muscle at 5 mg/kg, po administered as single dose measured after 72 hrs; type: ADME, organism-based; how it was run: as §1
Blood [11] = assay: Biodistribution in female Sprague-Dawley rat blood at 5 mg/kg, po administered as single dose measured after 1 hr; type: ADME, organism-based; how it was run: as §3
Rattus norvegicus [12] = assay: Biodistribution in male Sprague-Dawley rat salivary gland at 5 mg/kg, po administered as single dose measured after 8 hrs; type: ADME, organism-based
Muscle tissue [13] = assay: Biodistribution in pregnant Sprague-Dawley rat muscle at 5 mg/kg, po administered as single dose measured after 0.5 hrs; type: ADME, organism-based
Spleen [14] = assay: Biodistribution in pregnant Sprague-Dawley rat spleen at 5 mg/kg, po administered as single dose measured after 4 hrs; type: ADME, organism-based
Rattus norvegicus [15] = assay: Biodistribution in fetal kidney of pregnant Sprague-Dawley rat at 5 mg/kg, po administered as single dose measured after 1 hr; type: ADME, organism-based
How it was run: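 Pregnant rats, 270-319 g and fasted overnight, received [14C]apixaban by oral gavage at 100 μCi/kg in 0.5% Tween 80/Labrafil. One dam per time point was euthanized and frozen in hexane/dry ice. Fetal tissue radioactivity was measured by QWBA on 40 µm sagittal sections calibrated with [14C]glucose standards. Values are in µg eq/g, with LLOQ 0.037 μg eq/g.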

Adrenal gland [16] = assay: Biodistribution in male Sprague-Dawley rat adrenal gland at 5 mg/kg, po administered as single dose measured after 72 hrs; type: ADME, organism-based; how it was run: as §1
Muscle tissue [17] = assay: Biodistribution in male Sprague-Dawley rat muscle at 5 mg/kg, po administered as single dose measured after 1 hr; type: ADME, organism-based
How it was run: (§4)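 [14C]apixaban (1.0 mg/mL, 20 μCi/mL) in 0.5% Tween 80 in Labrafil, given by oral gavage at 100 μCi/kg to male rats (225-252 g) fasted overnight through 4 h post-dose. One rat per time point. Carcasses frozen in hexane/dry ice and cut into 40 µm sagittal sections. QWBA read on phosphor plates against [14C]glucose standards, reported as µg eq/g. LLOQ 0.037 µg eq/g.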

Harderian gland = assay: Biodistribution in female Sprague-Dawley rat harderian gland at 5 mg/kg, po administered as single dose measured after 24 hrs; type: ADME, organism-based; how it was run: as §2
Blood [18] = assay: Biodistribution in female Sprague-Dawley rat blood at 5 mg/kg, po administered as single dose measured after 24 hrs; type: ADME, organism-based; how it was run: as §2
Blood [19] = assay: Cmax in female Sprague-Dawley rat blood at 5 mg/kg, po administered as single dose; type: ADME, organism-based
How it was run: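 Fasted male, female or pregnant SD rats received a single oral gavage of 5 mg/kg (100 μCi/kg) in 0.5% Tween 80/Labrafil. One rat was killed per time point, up to 168 h (48 h for pregnant). Blood was collected into K3EDTA. Blood radioactivity came from autoradiogram or LSC data, and Cmax was taken from the concentration-time profile.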

Lung [20] = assay: Biodistribution in male Sprague-Dawley rat lung at 5 mg/kg, po administered as single dose measured after 24 hrs; type: ADME, organism-based; how it was run: as §4
Rattus norvegicus [21] = assay: Biodistribution in fetal brain of pregnant Sprague-Dawley rat at 5 mg/kg, po administered as single dose measured after 48 hrs; type: ADME, organism-based; how it was run: as §2
Adrenal gland [22] = assay: Biodistribution in male Sprague-Dawley rat adrenal gland at 5 mg/kg, po administered as single dose measured after 1 hr; type: ADME, organism-based; how it was run: as §3

Radiolabel recovery (Spleen [1]): Not detected assumed BLQ | Radiolabel recovery (Brain): 0.06 ugequiv/g | Radiolabel recovery (Spleen [3]): Not detected assumed BLQ | Radiolabel recovery (Rattus norvegicus [4]): 0.48 ugequiv/g | Radiolabel recovery (Rattus norvegicus [5]): 0.87 ugequiv/g | Radiolabel recovery (Rattus norvegicus [6]): Not detected assumed BLQ | Radiolabel recovery (Lung [7]): 0.43 ugequiv/g | Radiolabel recovery (Heart): 0.68 ugequiv/g | Radiolabel recovery (Blood [8]): 1.18 ugequiv/g | Radiolabel recovery (Rattus norvegicus [9]): 0.06 ugequiv/g | Radiolabel recovery (Muscle tissue [10]): Not detected assumed BLQ | Radiolabel recovery (Blood [11]): 0.88 ugequiv/g | Radiolabel recovery (Rattus norvegicus [12]): 0.13 ugequiv/g | Radiolabel recovery (Muscle tissue [13]): 0.37 ugequiv/g | Radiolabel recovery (Spleen [14]): 0.47 ugequiv/g | Radiolabel recovery (Rattus norvegicus [15]): 0.2 ugequiv/g | Radiolabel recovery (Muscle tissue [17]): 0.43 ugequiv/g | Radiolabel recovery (Harderian gland): Not detected assumed BLQ | Radiolabel recovery (Blood [18]): Not detected assumed BLQ | Cmax (Blood [19]): 880 ngequiv/g | Radiolabel recovery (Lung [20]): < 0.037 ugequiv/g | Radiolabel recovery (Rattus norvegicus [21]): Not detected assumed BLQ | Radiolabel recovery (Adrenal gland [22]): 1.2 ugequiv/g
Structure (SMILES): COc1ccc(-n2nc(C(N)=O)c3c2C(=O)N(c2ccc(N4CCCC[14C]4=O)cc2)CC3)cc1
Radiolabel recovery (Rattus norvegicus [2]): Not sampled as not visualised in autoradiograph | Radiolabel recovery (Adrenal gland [16]): Not sampled as not visualised in autoradiograph
